# Columns and labels:
# Enterococcus faecalis = assay: Antibacterial activity against Enterococcus faecalis ATCC 29212 incubated for 24 hrs by broth microdilution method; type: functional; conditions: ATCC 29212, 24 h
# DNA gyrase = DNA gyrase (Escherichia coli, UniProt P0AES4+P0AES6); assay: Inhibition of Escherichia coli GyrB A2B2 subunits assessed reduction in DNA supercoiling activity by malachite green dye based by spectrophotometry; type: protein-complex assay
# Outline: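 Inhibition was measured as loss of ATPase activity of the E. coli GyrB enzyme and reported as IC50.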
# [1] = Retention time of the compound by HPLC method; type: physicochemical
# Streptococcus pyogenes [2] = assay: Antibacterial activity against Streptococcus pyogenes ATCC 51339 incubated for 24 hrs by broth microdilution method; type: functional; conditions: ATCC 51339, 24 h
# Haemophilus influenzae = assay: Antibacterial activity against Haemophilus influenzae ATCC 49247 incubated for 24 hrs by broth microdilution method; type: functional; conditions: ATCC 49247, 24 h
# Staphylococcus aureus [3] = assay: Antibacterial activity against Staphylococcus aureus ATCC 29213 incubated for 24 hrs by broth microdilution method; type: functional; conditions: ATCC 29213, 24 h
# Streptococcus pyogenes [4] = assay: Antibacterial activity against Streptococcus pyogenes ATCC 51339 expressing ParE A53S mutant incubated for 24 hrs by broth microdilution method; type: functional; conditions: ATCC 51339, 24 h
# Staphylococcus aureus [5] = assay: Antibacterial activity against Staphylococcus aureus ATCC 29213 expressing GyrB T173N mutant incubated for 24 hrs by broth microdilution method; type: functional; conditions: ATCC 29213, 24 h
# Streptococcus pneumoniae = assay: Antibacterial activity against Streptococcus pneumoniae ATCC 49616 incubated for 24 hrs by broth microdilution method; type: functional; conditions: ATCC 49616, 24 h
# Escherichia coli [6] = assay: Antibacterial activity against Escherichia coli N43 expressing efflux pump mutant incubated for 24 hrs by broth microdilution method; type: functional; conditions: N43, 24 h
# Escherichia coli [7] = assay: Antibacterial activity against Escherichia coli ATCC 25922 incubated for 24 hrs by broth microdilution method; type: functional; conditions: ATCC 25922, 24 h
# [8] = system: Staphylococcus epidermidis; assay: Antibacterial activity against Staphylococcus epidermidis ATCC 12228 incubated for 24 hrs by broth microdilution method; type: functional; conditions: ATCC 12228, 24 h
# Staphylococcus aureus [9] = assay: Antibacterial activity against Staphylococcus aureus ATCC 29213 expressing GyrB T173N and ParE T167N mutant incubated for 24 hrs by broth microdilution method; type: functional; conditions: ATCC 29213, 24 h
SMILES,MIC (Enterococcus faecalis),IC50 (DNA gyrase),Retention_time [1],MIC (Streptococcus pyogenes [2]),MIC (Haemophilus influenzae),MIC (Staphylococcus aureus [3]),MIC (Streptococcus pyogenes [4]),MIC (Staphylococcus aureus [5]),MIC (Streptococcus pneumoniae),MIC (Escherichia coli [6]),MIC (Escherichia coli [7]),MIC [8],MIC (Staphylococcus aureus [9])
CCNC(=O)Nc1nc2cc(-c3cccnc3)cc(-c3ccccn3)c2s1,< 0.25 µg/mL,< 0.75 µM,,,,,,,,,,,
CCNC(=O)Nc1ccc(C(=O)Nc2cccnc2)cn1,256 µg/mL,6 µM,1.25 min,32 µg/mL,> 256 µg/mL,> 256 µg/mL,,,,,,,
CCNC(=O)Nc1ccc(C(=O)Nc2ccccc2)cn1,> 16 µg/mL,7.7 µM,1.69 min,> 16 µg/mL,> 16 µg/mL,> 64 µg/mL,,,,,,,
CCNC(=O)Nc1ccc(C(=O)Nc2cccc(Cl)c2)cn1,16 µg/mL,1.6 µM,1.84 min,16 µg/mL,> 64 µg/mL,16 µg/mL,> 64 µg/mL,> 64 µg/mL,,,,,
CCNC(=O)Nc1ccc(C(=O)Nc2ccccc2Cl)cn1,> 64 µg/mL,2.1 µM,1.7 min,> 64 µg/mL,> 64 µg/mL,> 64 µg/mL,,,,,,,
CCNC(=O)Nc1ccc(C(=O)Nc2ccc(Cl)cc2)cn1,> 64 µg/mL,3.3 µM,1.83 min,> 64 µg/mL,> 64 µg/mL,> 64 µg/mL,,,,,,,
CCNC(=O)Nc1ccc(C(=O)Nc2cccc(F)c2)cn1,32 µg/mL,3 µM,1.74 min,32 µg/mL,> 64 µg/mL,32 µg/mL,> 64 µg/mL,> 64 µg/mL,,,,,
CCNC(=O)Nc1ccc(C(=O)Nc2cccc(C)c2)cn1,32 µg/mL,3.4 µM,1.76 min,32 µg/mL,> 64 µg/mL,32 µg/mL,> 64 µg/mL,> 64 µg/mL,,,,,
CCNC(=O)Nc1ccc(C(=O)Nc2cccc(C#N)c2)cn1,> 64 µg/mL,3.8 µM,1.69 min,32 µg/mL,> 64 µg/mL,> 64 µg/mL,,,,,,,
CCNC(=O)Nc1ccc(C(=O)Nc2cccc(C(N)=O)c2)cn1,> 256 µg/mL,24.5 µM,1.44 min,> 256 µg/mL,> 256 µg/mL,> 256 µg/mL,,,,,,,
CCNC(=O)Nc1ccc(C(=O)Nc2cccc(CC)c2)cn1,> 256 µg/mL,40.4 µM,1.84 min,> 256 µg/mL,> 256 µg/mL,> 256 µg/mL,,,,,,,
CCNC(=O)Nc1ccc(C(=O)Nc2ccc(OC)c(OC)c2)cn1,32 µg/mL,6.2 µM,1.59 min,32 µg/mL,> 64 µg/mL,> 64 µg/mL,> 64 µg/mL,,,,,,
CCNC(=O)Nc1ccc(C(=O)Nc2cc(Cl)ccc2C)cn1,> 64 µg/mL,7.5 µM,1.77 min,> 64 µg/mL,> 64 µg/mL,> 64 µg/mL,,,,,,,
CCNC(=O)Nc1ccc(C(=O)Nc2ccncc2)cn1,64 µg/mL,3.5 µM,1.19 min,64 µg/mL,> 64 µg/mL,> 64 µg/mL,,,,,,,
CCNC(=O)Nc1ccc(C(=O)Nc2ccnc(C)c2)cn1,> 64 µg/mL,5.3 µM,1.24 min,> 64 µg/mL,> 64 µg/mL,> 64 µg/mL,,,,,,,
CCNC(=O)Nc1ccc(C(=O)Nc2cc(C(=O)OC)ccn2)cn1,> 64 µg/mL,14 µM,1.66 min,> 64 µg/mL,> 64 µg/mL,> 64 µg/mL,,,,,,,
CCNC(=O)Nc1ccc(C(=O)Nc2nccs2)cn1,> 64 µg/mL,0.42 µM,1.52 min,> 64 µg/mL,> 64 µg/mL,> 64 µg/mL,,,,,,,
CCNC(=O)Nc1ccc(C(=O)Nc2ncc(C(=O)O)s2)cn1,> 64 µg/mL,0.96 µM,1.43 min,> 64 µg/mL,> 64 µg/mL,> 64 µg/mL,,,,,,,
CCNC(=O)Nc1ccc(C(=O)NC2CCCCC2)cn1,> 64 µg/mL,23.1 µM,1.67 min,> 64 µg/mL,> 64 µg/mL,> 64 µg/mL,,,,,,,
CCNC(=O)Nc1cc(Nc2cccc(C)c2)c(C(=O)Nc2cccc(C)c2)cn1,0.5 µg/mL,0.099 µM,1.75 min,32 µg/mL,> 64 µg/mL,1 µg/mL,,,,,,,

SMILES,MIC (Enterococcus faecalis),IC50 (DNA gyrase),Retention_time [1],MIC (Streptococcus pyogenes [2]),MIC (Haemophilus influenzae),MIC (Staphylococcus aureus [3]),MIC (Streptococcus pyogenes [4]),MIC (Staphylococcus aureus [5]),MIC (Streptococcus pneumoniae),MIC (Escherichia coli [6]),MIC (Escherichia coli [7]),MIC [8],MIC (Staphylococcus aureus [9])
CCNC(=O)Nc1cc(Nc2cccc(C)c2)c(C(=O)Nc2nccs2)cn1,> 64 µg/mL,0.098 µM,1.51 min,> 64 µg/mL,> 64 µg/mL,> 64 µg/mL,,,,,,,
CCNC(=O)Nc1cc(N2CCN(C)CC2)c(C(=O)Nc2cccc(Cl)c2)cn1,> 64 µg/mL,5.14 µM,1.36 min,> 64 µg/mL,> 64 µg/mL,> 64 µg/mL,,,,,,,
CCNC(=O)Nc1cc(N2CCN(C)CC2)c(C(=O)Nc2cccnc2)cn1,> 64 µg/mL,5.66 µM,0.27 min,> 64 µg/mL,> 64 µg/mL,> 64 µg/mL,,,,,,,
CCNC(=O)Nc1cc(N2CCN(C)CC2)c(C(=O)Nc2cccc(C)c2)cn1,> 64 µg/mL,18 µM,1.26 min,> 64 µg/mL,> 64 µg/mL,> 64 µg/mL,,,,,,,
CCNC(=O)Nc1cc(N2CCN(C)CC2)c(C(=O)Nc2nccs2)cn1,> 64 µg/mL,33.2 µM,1.18 min,> 64 µg/mL,> 64 µg/mL,> 64 µg/mL,,,,,,,
CCNC(=O)Nc1cc(-n2ccnc2)c(C(=O)Nc2cccc(Cl)c2)cn1,32 µg/mL,0.55 µM,1.44 min,64 µg/mL,> 64 µg/mL,> 64 µg/mL,,,,,,,
CCNC(=O)Nc1cc(-c2cccnc2)c(C(=O)Nc2nccs2)cn1,64 µg/mL,0.56 µM,1.36 min,64 µg/mL,> 64 µg/mL,> 64 µg/mL,,,,,,,
CCNC(=O)Nc1cc(-c2cccnc2)c(C(=O)Nc2cccnc2)cn1,64 µg/mL,1.13 µM,1.12 min,64 µg/mL,> 64 µg/mL,> 64 µg/mL,,,,,,,
CCNC(=O)Nc1cc(-c2cccnc2)c(C(=O)Nc2cccc(Cl)c2)cn1,64 µg/mL,3.02 µM,1.6 min,64 µg/mL,> 64 µg/mL,> 64 µg/mL,,,,,,,
CCNC(=O)Nc1cc(-c2cccnc2)c(C(=O)Nc2cccc(C)c2)cn1,64 µg/mL,7.27 µM,1.51 min,> 64 µg/mL,> 64 µg/mL,> 64 µg/mL,,,,,,,
CCNC(=O)Nc1cc(-c2ccccc2)c(C(=O)Nc2cccc(Cl)c2)cn1,4 µg/mL,0.81 µM,1.88 min,> 64 µg/mL,> 64 µg/mL,> 64 µg/mL,,,,,,,
CCNC(=O)Nc1cc(NC2CCCCC2)c(C(=O)Nc2cccc(C)c2)cn1,> 64 µg/mL,2.12 µM,1.7 min,> 64 µg/mL,> 64 µg/mL,> 64 µg/mL,,,,,,,
CCNC(=O)Nc1cc(NCc2cccnc2)c(C(=O)Nc2cccnc2)cn1,8 µg/mL,0.66 µM,1.23 min,8 µg/mL,> 64 µg/mL,> 64 µg/mL,,,,,,,
CCNC(=O)Nc1cc(NCc2cccnc2)c(C(=O)Nc2ccccc2)cn1,2 µg/mL,4.81 µM,1.3 min,8 µg/mL,> 64 µg/mL,> 64 µg/mL,,,,,,,
CCNC(=O)Nc1cc(Nc2ccccc2)c(C(=O)Nc2cccc(Cl)c2)cn1,0.125 µg/mL,0.15 µM,1.71 min,4 µg/mL,> 64 µg/mL,0.5 µg/mL,32 µg/mL,1 µg/mL,1 µg/mL,> 64 µg/mL,> 64 µg/mL,0.5 µg/mL,> 64 µg/mL
CCNC(=O)Nc1cc(Nc2ccccc2)c(C(=O)Nc2ccc(-n3cncn3)nc2)cn1,0.25 µg/mL,0.15 µM,1.54 min,> 16 µg/mL,> 64 µg/mL,> 16 µg/mL,,,,,,,
CCNC(=O)Nc1cc(Nc2ccccc2)c(C(=O)NCc2cccnc2)cn1,0.5 µg/mL,2 µM,1.24 min,1 µg/mL,> 64 µg/mL,> 16 µg/mL,,,,,,,
CCNC(=O)Nc1cc(Oc2ccccc2)c(C(=O)Nc2ccccc2)cn1,> 16 µg/mL,4.9 µM,1.93 min,> 16 µg/mL,> 64 µg/mL,> 16 µg/mL,,,,,,,
CCNC(=O)Nc1cc(Nc2cccnc2)c(C(=O)Nc2cccnc2)cn1,0.5 µg/mL,0.093 µM,1.38 min,1 µg/mL,> 64 µg/mL,8 µg/mL,,,,,,,
CCNC(=O)Nc1ccc(C(=O)Nc2ccc3c(C)cc(=O)oc3c2)cn1,> 64 µg/mL,8.4 µM,1.64 min,> 64 µg/mL,> 64 µg/mL,> 64 µg/mL,,,,,,,
